ChEMBL document CHEMBL2069191, “Antitrypanosomal and antioxidant properties of 4-hydroxycoumarins derivatives” (2012)
Calls of active or inactive are those of the source. No cut-off for these calls is given here.

Experiments:
Assay type in all cases: functional
Trypanosoma cruzi = experiment: Antitrypanosomal activity against trypomastigote stage of Trypanosoma cruzi Dm28c at 10 umol/L after 24 hrs by MTT assay
How it was run: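 Parasites at 10⁷ per mL exposed to compound in DMSO ([…] final as printed, DMSO below 0.1% v/v) for 24 h at 37 °C. Nifurtimox served as positive control. Colorimetric read-out of viable parasites by absorbance at 570 nm.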

[1] = Antioxidant activity assessed as inhibition of hydroxyl radical production at 1 mM after 5 mins by ESR spectrophotometry
How it was run: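 Hydroxyl radical generated in N,N-dimethylformamide with NaOH (3 mM final), DMPO spin trap (30 mM final) and 30% hydrogen peroxide. Compounds at 1 mM final. EPR spectrum recorded after 5 min of reaction, with % scavenging derived from it.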

[2] = Antioxidant activity against APPH radical assessed as trolox equivalent incubated for 15 mins prior to APPH addition measured every 1 min by 120 mins by fluorescein-based ORAC method
How it was run: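 Peroxyl-radical scavenging by ORAC-FL. Fluorescein (40 nM final) and compound in methanol (0.3–2 M range, as printed) in 75 mM sodium phosphate buffer pH 7.4. Preincubated 15 min at 37 °C, then AAPH (18 mM final) added. Fluorescence read at ex 485/em 528 nm every 1 min for 120 min. Area under the decay curve calculated, expressed relative to trolox. Means SD.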

SMILES | Activity (Trypanosoma cruzi) | inhibition [1] | Activity [2]
COc1ccc(-c2c(O)c3ccccc3oc2=O)cc1 | 1.6% | 46.3% | 5.7 equiv
Oc1cc(O)c2c(c1)OC(c1ccc(O)c(O)c1)C(O)C2 (centres undefined) | – | – | 6.76 equiv
O=c1oc2ccccc2c(O)c1-c1cccc(O)c1 | 3.9% | 40.2% | 4.9 equiv
O=c1cc(O)c2ccccc2o1 | inactive | 61.9% | 4.2 equiv
Cc1ccc(-c2c(O)c3ccccc3oc2=O)cc1 | 16.7% | 34.6% | 6.5 equiv
O=c1oc2ccccc2c(O)c1-c1ccccc1 | 21.1% | 45.1% | 4.4 equiv
CC1CS(=O)(=O)CCN1/N=C/c1ccc([N+](=O)[O-])o1 (centres undefined) [NIFURTIMOX] | 52.5% | – | –
O=c1oc2ccccc2c(O)c1-c1ccc(Cl)cc1 | 30.7% | 31.3% | 3.9 equiv
O=c1oc2ccc(Cl)cc2c(O)c1-c1cccc(O)c1 | inactive | 100% | 7.7 equiv
O=c1c(O)c(-c2ccc(O)c(O)c2)oc2cc(O)cc(O)c12 | – | – | 7.28 equiv
